Laboratory results reported in ChEMBL document CHEMBL4513216, “Probing the Open Global Health Chemical Diversity Library for Multistage-Active Starting Points for Next-Generation Antimalarials” (ACS Infect Dis, 2020).

Assay: Toxicity liver stage against HepG2, at 10uM
Format: cell-based
Set-up: test concentration 10 uM, cell line HepG2-A16-CD81EGFP
Settings: human, HepG2-A16-CD81EGFP cells; read-out: INHIBITION
Outline: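 Uninfected HepG2-A16-CD81EGFP cells, 3 × 10^3 per well, 1536-well, plated on prespotted compound at 10 μM final, parasite-free screening media added to match infected plates; puromycin 10 μM positive, DMSO 0.5% negative; run in parallel with 48 h PbLuc assay at 37 °C, 5% CO2; viability by CellTiter-Glo luminescence, normalized to controls.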

Work on `O=C(c1ccccc1Cl)N1CCN(CCc2ccccn2)CC1` yielded a cytotoxicity at 10 µM of 5.75%.
With `Cc1ccnc(NC(=O)CCNC(=O)c2ccccc2Cl)c1` the cytotoxicity at 10 µM was -2.66%.
With `CN(C)Cc1cc(CC2(NCc3ccc(C#N)cc3)COC2)no1` the cytotoxicity at 10 µM was -5.96%.
With `COc1coc(C(=O)Nc2nc(-c3ccccn3)cs2)cc1=O` the cytotoxicity at 10 µM was 7.31%.
`COc1cccc(OC)c1C(=O)NCC(c1cccn1C)N1CCCC1` (centres undefined) showed a cytotoxicity at 10 µM of 6.89%.
In the case of `Cc1cccc(CS(=O)(=O)NCc2nn(C)c3c2COCC3)c1`, the cytotoxicity at 10 µM is reported as -3.02%.
With `COC(CNC(=O)c1cn(C)nn1)c1ccccc1C` (centres undefined) the cytotoxicity at 10 µM was -14.5%.
`CN(Cc1cccnc1)[C@@H]1CN(Cc2ccccn2)[C@@H]2CCCO[C@H]12` showed a cytotoxicity at 10 µM of -0.0545%.
Work on `O=c1cc(CN2CCCC2)nc2n1CCCN(Cc1ccsc1)C2` yielded a cytotoxicity at 10 µM of -6.44%.
Compound `COc1ccc(C(C)NC(=O)c2nn(C)c(C)c2Br)cc1` (centres undefined) has a cytotoxicity at 10 µM of 9.18%.
For `Cc1nn(C)c2c(N3CCN(C(=O)C4CCCO4)CC3)ncnc12` (centres undefined), the cytotoxicity at 10 µM was 6.42%.
`Clc1ccc2[nH]c3c(c2c1)CCCC3c1nn[nH]n1` (centres undefined) gave a cytotoxicity at 10 µM of -4.13%.
`CC(C)(C)C(=O)NCCc1cc(N2CCOCC2)nc(NC2CC2)n1` gave a cytotoxicity at 10 µM of 6.68%.
`CC(C)(C)Nc1c(C2CCN(C(=O)C(C)(C)C)CC2)nc2ccccn12` showed a cytotoxicity at 10 µM of 6.53%.
`Cn1nccc1C(=O)N1CCC(c2ncc(Cl)cc2S(C)(=O)=O)CC1` gave a cytotoxicity at 10 µM of 7.91%.
For `Cc1cnc(CC2COCCN(C(=O)CN3CCCCC3)C2)cn1` (centres undefined), the cytotoxicity at 10 µM was -3.22%.
With `Cc1cc(-c2cnc(C(C)C)nc2CN(C)C(=O)c2ccccn2)on1` the cytotoxicity at 10 µM was 2.47%.
`COCCC(=O)N1CCCC(c2noc3nc(C)cc(C(F)(F)F)c23)C1` (centres undefined) showed a cytotoxicity at 10 µM of -19.9%.
With `CCc1c(C)nc(C2CCCN2C(=O)c2cc(C)no2)nc1O` (centres undefined) the cytotoxicity at 10 µM was -5.75%.
`Cc1ccc(S(=O)(=O)N2CCN(CCCO)CC2)s1` showed a cytotoxicity at 10 µM of -9.12%.
For `Cc1noc(CN(Cc2ccco2)Cc2cccc3c2OCO3)n1`, the cytotoxicity at 10 µM was -2.51%.
For `CS(=O)(=O)NC1CCN(Cc2coc(-c3ccccc3)n2)CC1`, the cytotoxicity at 10 µM was -43.3%.
In the case of `CC(NCc1nnc2n1CCCC2)c1nc(C(C)(C)C)no1` (centres undefined), the cytotoxicity at 10 µM is reported as -39.2%.
Work on `CSC1(CNC(=O)NCc2sccc2C)CCOCC1` yielded a cytotoxicity at 10 µM of -49.6%.
In the case of `COC(=O)c1ccc(N2CCN(C(=O)C3CCC3)C(C)C2)cc1` (centres undefined), the cytotoxicity at 10 µM is reported as -4.18%.
Compound `COc1cc(C(=O)O)ccc1OCC(=O)NC(C)c1ccc(F)cc1` (centres undefined) has a cytotoxicity at 10 µM of -1.4%.
`Cc1cc(CN(Cc2ccccc2)CC(O)c2cccs2)on1` (centres undefined) gave a cytotoxicity at 10 µM of 5.29%.
With `CC(Oc1ccccc1C(F)(F)F)C(=O)NCCCC(N)=O` (centres undefined) the cytotoxicity at 10 µM was -1.73%.
Compound `Cc1cc(C)n(CCC(=O)N2CCCC(n3nc(C)nc3C)C2)n1` (centres undefined) has a cytotoxicity at 10 µM of -5.61%.
Compound `CCOc1cc(CNC(=O)NCc2nc(C)c(C)s2)ccn1` has a cytotoxicity at 10 µM of -2.49%.
`O=S1(=O)CCC(n2cc(CNCC3(c4ccccc4)CC3)cn2)C1` (centres undefined) gave a cytotoxicity at 10 µM of 16.5%.
With `COc1cc(F)c(S(=O)(=O)NCc2ccnc(N(C)C)n2)cc1OC` the cytotoxicity at 10 µM was -147%.
Work on `CC(NC(=O)Nc1nncs1)C(=O)NC1CCCC1` (centres undefined) yielded a cytotoxicity at 10 µM of -5.36%.
`Cc1nc(CNC(=O)NC2CCN(c3ncccc3Cl)C2)oc1C` (centres undefined) gave a cytotoxicity at 10 µM of 2.93%.
Compound `O=C(O)CC1CN(S(=O)(=O)c2cccc(F)c2)c2ccccc21` (centres undefined) has a cytotoxicity at 10 µM of -4.17%.
Compound `CNC(=O)C(C)S(=O)(=O)Cc1csc(-c2cccs2)n1` (centres undefined) has a cytotoxicity at 10 µM of -11.9%.
With `CNC(=O)C1CCCN(C(=O)NCCC2Cc3ccccc3C2)C1` (centres undefined) the cytotoxicity at 10 µM was 15.4%.
In the case of `O=C(NCC1CCC2(CC1)OCCO2)c1cccc(-n2cccn2)c1`, the cytotoxicity at 10 µM is reported as 0.477%.
For `O=C(COc1ccccc1C(F)(F)F)NCCNC(=O)c1ccccc1`, the cytotoxicity at 10 µM was -9.53%.
`CC(C)N(CC1CCCN(CC(N)=O)C1)C(=O)OC(C)(C)C` (centres undefined) gave a cytotoxicity at 10 µM of -5.66%.
Compound `Cc1nc(CNC(=O)c2oc3ccccc3c2CN(C)C)oc1C` has a cytotoxicity at 10 µM of 9.46%.
Compound `CCc1noc(C(C)N2CCC(NC(=O)c3ccc(C)s3)CC2)n1` (centres undefined) has a cytotoxicity at 10 µM of -9.9%.
Compound `CCN(C(=O)COC)C(c1cccnc1)c1cc(C)cc(C)c1` (centres undefined) has a cytotoxicity at 10 µM of -20.9%.
In the case of `Cc1cc(F)ccc1CNCCn1cccn1`, the cytotoxicity at 10 µM is reported as -10.2%.
For `O=C(c1ccnn1-c1ccc2ccccn12)N1CCCC1`, the cytotoxicity at 10 µM was -102%.
`Cn1nc(C#N)c2c1CN(C(=O)c1nc[nH]n1)CCC2` gave a cytotoxicity at 10 µM of -100%.
With `COc1cc(N2CCC3(C2)CN(c2cccnc2)C(=O)CN3C)ncn1` (centres undefined) the cytotoxicity at 10 µM was -107%.
`CC(C)n1cnc(-c2nc(C(=O)NC3CC3)c3ccccn23)c1` showed a cytotoxicity at 10 µM of -102%.
For `CS(=O)(=O)NCc1noc2c1CN(C(=O)C1CC1)CC2`, the cytotoxicity at 10 µM was -107%.
Compound `CCOCC1CC2(CCN(Cc3ccccn3)CC2)CO1` (centres undefined) has a cytotoxicity at 10 µM of -0.671%.
In the case of `N#CC1(c2ccccc2)CCN(C(=O)CN2C(=O)CCNC2=O)CC1`, the cytotoxicity at 10 µM is reported as 0.172%.
In the case of `CCn1cc(-c2c(C)c(C3CCOC(C)(C)C3)nc(N)c2C#N)cn1` (centres undefined), the cytotoxicity at 10 µM is reported as -10.3%.
For `COc1ccc(CN(C)C2CCN(S(C)(=O)=O)CC2)c2cccnc12`, the cytotoxicity at 10 µM was 98.9%.
`N#CC1(c2ccccc2)CCN(C(=O)C2CCCN(C(N)=O)C2)CC1` (centres undefined) showed a cytotoxicity at 10 µM of -22.2%.
